Key:
[1] = test system: HeLa; test: Antiproliferative activity against human HeLa cells assessed as inhibition of cell viability after 72 hrs by CCK-8 assay; format: functional, cell-based
Procedure, shortened: (§1)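 Cells kept at 37 °C, 5% CO2 in DMEM or RPMI-1640 with 10% FBS and 1% penicillin/streptomycin, then seeded at 3000 cells/well (adherent) or 10,000 cells/well (suspension). Exposed to a range of concentrations for 72 h. CCK-8 added for 1-4 h before reading A450. […] Three independent experiments.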

[2] = test system: U-937; test: Antiproliferative activity against human U937 cells assessed as inhibition of cell viability after 72 hrs by CCK-8 assay; format: functional, cell-based; conditions: U-937, 72 h; procedure, shortened: as §1
[3] = test system: NCI-H1299; test: Induction of cell cycle arrest in human H1299 cells assessed as reduction in accumulation of cells at S phase at 1 uM after 24 hrs by propidium iodide/RNase staining based flow cytometric analysis (reference value: 24.5%); format: functional; design: scale not given: the % may be the effect or the level left
Procedure, shortened: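 A549 and H1299 plated at 5×10^5 cells/mL in 6-well plates, treated after adherence for 24 h. Washed with PBS, fixed overnight in ice-cold 75% ethanol, stained with propidium iodide plus RNase A for 30 min at 37 °C, analysed by flow cytometry for phase distribution. Means ± SD, three independent experiments.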

[4] = test system: NCI-H1299; test: Induction of apoptosis in human H1299 cells assessed as early apoptotic cells at 1 uM after 48 hrs by AnnexinV-FITC/PI staining-based flow cytometric analysis (reference value: 0.248%); format: functional
[5] = test system: Tyrosine-protein kinase ABL1 (Homo sapiens), P00519 [Q252H]; test: Inhibition of recombinant human ABL Q252H mutant (27 to end residues) at 1 uM using EAIYAAPFAKKK as substrate measured after 40 mins in presence of [gamma33P]ATP by scintillation counting method relative to control
[6] = target: 5'-AMP-activated protein kinase catalytic subunit alpha-2 (Homo sapiens) (UniProt P54646); test: Inhibition of full length recombinant human AMPK alpha2 at 1 uM using AMARAASAAALARRR as substrate measured after 40 mins in presence of [gamma33P]ATP by scintillation counting method relative to control
[7] = test system: Hepatocyte growth factor receptor (Homo sapiens), P08581 [D1228H]; test: Inhibition of recombinant human MET A1209G/V1290L/D1246H mutant (974 to end residues) at 1 uM using KKKGQEEEYVFIE as substrate measured after 40 mins in presence of [gamma33P]ATP by scintillation counting method relative to control
[8] = target: CDK7/Cyclin H/MNAT1 (Homo sapiens) (UniProt P51946+P50613+P51948); test: Inhibition of human full length recombinant CDK7/cyclinH/MAT1 at 1 uM using peptide as substrate incubated for 40 mins in presence of [gamma-33P]ATP at by radiometric assay relative to control; format: protein-complex assay
[9] = target: Serine/threonine-protein kinase Nek11 (Homo sapiens) (UniProt Q8NG66); test: Inhibition of recombinant full-length human NEK11 at 1 uM using myelin basic protein as substrate measured after 40 mins in presence of [gamma33P]ATP by scintillation counting method relative to control
[10] = target: Serine/threonine-protein kinase PAK 1 (Homo sapiens) (UniProt Q13153); test: Inhibition of recombinant human PAK1 (150 to end residues) at 1 uM using RRRLSFAEPG as substrate measured after 40 mins in presence of [gamma33P]ATP by scintillation counting method relative to control
[11] = test system: Phosphorylase b kinase gamma catalytic chain, liver/testis isoform (Homo sapiens), P15735 [F290L]; test: Inhibition of recombinant human PhKG2 F290L mutant (1 to 301 residues) at 1 uM using KKLNRTLSFAEPG as substrate measured after 40 mins in presence of [gamma33P]ATP by scintillation counting method relative to control
[12] = target: Serine/threonine-protein kinase pim-3 (Homo sapiens) (UniProt Q86V86); test: Inhibition of recombinant human Pim-3 (2 to end residues) at 1 uM using RSRHSSYPAGT as substrate measured after 40 mins in presence of [gamma33P]ATP by scintillation counting method relative to control
[13] = test system: RAC-beta serine/threonine-protein kinase (Homo sapiens), P31751 [S474D]; test: Inhibition of recombinant human pkb-beta S474D mutant (120 to end residues) at 1 uM using GRPRTSSFAEGKK as substrate measured after 40 mins in presence of [gamma33P]ATP by scintillation counting method relative to control
[14] = target: Dual specificity tyrosine-phosphorylation-regulated kinase 3 (Homo sapiens) (UniProt O43781); test: Inhibition of recombinant full-length human DYRK3 at 1 uM using RRRFRPASPLRGPPK as substrate measured after 40 mins in presence of [gamma33P]ATP by scintillation counting method relative to control
[15] = test system: Serine/threonine-protein kinase N1 (Homo sapiens), Q16512 [V901I]; test: Inhibition of human PRK1 V901I mutant (498 to end residues) at 1 uM using KKLNRTLSFAEPG as substrate measured after 40 mins in presence of [gamma33P]ATP by scintillation counting method relative to control
Procedure, shortened: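 Percent inhibition of kinase activity at a single compound concentration, measured by the outsourced Eurofins KinaseProfiler panel. Values are the mean of two independent experiments.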

[16] = target: Serine/threonine-protein kinase PRP4 homolog (Homo sapiens) (UniProt Q13523); test: Inhibition of human PRP4 (663 to end residues) at 1 uM using casein as substrate measured after 120 mins in presence of [gamma33P]ATP by scintillation counting method relative to control
Procedure, shortened: (§2)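 Single-point inhibition at 1 µM was measured in the Eurofins KinaseProfiler panel. Values are the mean of two independent experiments.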

[17] = target: Vascular endothelial growth factor receptor 1 (Homo sapiens) (UniProt P17948); test: Inhibition of recombinant human Flt1 (783 to end residues) at 1 uM using KKKSPGEYVNIEFG as substrate measured after 40 mins in presence of [gamma33P]ATP by scintillation counting method relative to control
[18] = target: Macrophage colony-stimulating factor 1 receptor (Homo sapiens) (UniProt P07333); test: Inhibition of recombinant human Fms (538 to end residues) at 1 uM using KKKSPGEYVNIEFG as substrate measured after 40 mins in presence of [gamma33P]ATP by scintillation counting method relative to control
[19] = test system: Angiopoietin-1 receptor (Homo sapiens), Q02763 [Q939H,Q940H,Y897S]; test: Inhibition of human Tie2 Q939H/Q940H/Y897S mutant (771 to end residues) at 1 uM using EFPIYDFLPAKKK as substrate measured after 40 mins in presence of [gamma33P]ATP by scintillation counting method relative to control; procedure, shortened: as §2
[20] = target: NT-3 growth factor receptor (Homo sapiens) (UniProt Q16288); test: Inhibition of recombinant human TrkC (510 to end residues) at 1 uM using GEEPLYWSFPAKKK as substrate measured after 40 mins in presence of [gamma33P]ATP by scintillation counting method relative to control

Chain of 5'-AMP-activated protein kinase catalytic subunit alpha-2 (Homo sapiens) (P54646 whole entry, looked up): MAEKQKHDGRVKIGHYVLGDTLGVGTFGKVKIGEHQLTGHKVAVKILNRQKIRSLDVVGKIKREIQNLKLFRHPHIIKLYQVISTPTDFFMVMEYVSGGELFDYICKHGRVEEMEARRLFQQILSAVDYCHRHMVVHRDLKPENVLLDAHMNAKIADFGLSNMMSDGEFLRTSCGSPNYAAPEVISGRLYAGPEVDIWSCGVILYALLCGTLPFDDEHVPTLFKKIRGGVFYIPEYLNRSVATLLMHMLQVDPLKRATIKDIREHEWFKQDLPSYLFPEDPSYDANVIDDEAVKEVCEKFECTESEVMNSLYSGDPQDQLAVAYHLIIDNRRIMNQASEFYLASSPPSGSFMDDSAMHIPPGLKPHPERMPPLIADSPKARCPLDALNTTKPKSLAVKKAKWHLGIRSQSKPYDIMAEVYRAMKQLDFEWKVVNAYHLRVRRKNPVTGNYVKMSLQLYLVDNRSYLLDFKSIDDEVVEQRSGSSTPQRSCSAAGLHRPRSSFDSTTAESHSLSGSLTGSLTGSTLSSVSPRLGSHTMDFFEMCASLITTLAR
Chain of Serine/threonine-protein kinase PAK 1 (Homo sapiens) (Q13153 whole entry, the tested form may be a part, canonical isoform): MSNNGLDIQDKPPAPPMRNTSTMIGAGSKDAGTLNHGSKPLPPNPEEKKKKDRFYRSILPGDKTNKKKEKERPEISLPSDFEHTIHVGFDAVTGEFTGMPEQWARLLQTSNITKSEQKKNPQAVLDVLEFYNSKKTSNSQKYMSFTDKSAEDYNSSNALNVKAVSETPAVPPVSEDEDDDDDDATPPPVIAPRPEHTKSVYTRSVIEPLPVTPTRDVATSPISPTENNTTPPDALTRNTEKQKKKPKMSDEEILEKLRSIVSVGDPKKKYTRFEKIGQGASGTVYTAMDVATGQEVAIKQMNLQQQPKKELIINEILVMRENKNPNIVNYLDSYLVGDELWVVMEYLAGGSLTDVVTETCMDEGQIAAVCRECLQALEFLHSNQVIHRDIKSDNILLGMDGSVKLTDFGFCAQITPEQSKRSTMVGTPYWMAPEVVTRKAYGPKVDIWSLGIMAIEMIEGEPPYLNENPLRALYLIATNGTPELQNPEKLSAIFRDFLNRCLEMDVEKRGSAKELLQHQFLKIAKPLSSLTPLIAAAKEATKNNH
Chain of RAC-beta serine/threonine-protein kinase (Homo sapiens), P31751 [S474D] (P31751 whole entry S474D): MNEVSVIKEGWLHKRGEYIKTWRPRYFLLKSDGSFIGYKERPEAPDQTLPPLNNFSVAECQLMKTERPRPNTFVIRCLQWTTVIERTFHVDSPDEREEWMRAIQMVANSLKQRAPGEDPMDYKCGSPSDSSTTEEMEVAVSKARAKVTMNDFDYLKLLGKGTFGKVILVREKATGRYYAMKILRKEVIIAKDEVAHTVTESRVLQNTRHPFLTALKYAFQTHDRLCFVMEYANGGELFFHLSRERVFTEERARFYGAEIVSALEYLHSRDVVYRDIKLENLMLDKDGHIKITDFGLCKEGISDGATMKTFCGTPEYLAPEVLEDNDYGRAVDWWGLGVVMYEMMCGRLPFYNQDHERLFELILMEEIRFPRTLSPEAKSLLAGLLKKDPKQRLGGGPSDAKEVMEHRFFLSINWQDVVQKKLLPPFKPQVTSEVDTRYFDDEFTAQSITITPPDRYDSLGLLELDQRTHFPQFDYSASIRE
Chain of Phosphorylase b kinase gamma catalytic chain, liver/testis isoform (Homo sapiens), P15735 [F290L] (P15735 whole entry F290L, the tested form may be a part, canonical isoform): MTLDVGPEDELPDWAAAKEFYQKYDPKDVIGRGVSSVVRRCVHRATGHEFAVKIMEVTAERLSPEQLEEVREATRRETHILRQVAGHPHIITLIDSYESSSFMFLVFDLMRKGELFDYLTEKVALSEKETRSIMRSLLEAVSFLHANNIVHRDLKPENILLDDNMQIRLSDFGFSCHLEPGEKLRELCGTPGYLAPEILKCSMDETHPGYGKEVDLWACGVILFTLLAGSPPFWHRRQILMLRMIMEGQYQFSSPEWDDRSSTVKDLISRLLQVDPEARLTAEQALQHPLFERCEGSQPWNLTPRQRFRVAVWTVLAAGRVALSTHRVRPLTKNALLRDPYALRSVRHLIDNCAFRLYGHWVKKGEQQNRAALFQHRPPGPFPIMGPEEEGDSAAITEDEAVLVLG
Chain of Serine/threonine-protein kinase N1 (Homo sapiens), Q16512 [V901I] (Q16512 whole entry V901I): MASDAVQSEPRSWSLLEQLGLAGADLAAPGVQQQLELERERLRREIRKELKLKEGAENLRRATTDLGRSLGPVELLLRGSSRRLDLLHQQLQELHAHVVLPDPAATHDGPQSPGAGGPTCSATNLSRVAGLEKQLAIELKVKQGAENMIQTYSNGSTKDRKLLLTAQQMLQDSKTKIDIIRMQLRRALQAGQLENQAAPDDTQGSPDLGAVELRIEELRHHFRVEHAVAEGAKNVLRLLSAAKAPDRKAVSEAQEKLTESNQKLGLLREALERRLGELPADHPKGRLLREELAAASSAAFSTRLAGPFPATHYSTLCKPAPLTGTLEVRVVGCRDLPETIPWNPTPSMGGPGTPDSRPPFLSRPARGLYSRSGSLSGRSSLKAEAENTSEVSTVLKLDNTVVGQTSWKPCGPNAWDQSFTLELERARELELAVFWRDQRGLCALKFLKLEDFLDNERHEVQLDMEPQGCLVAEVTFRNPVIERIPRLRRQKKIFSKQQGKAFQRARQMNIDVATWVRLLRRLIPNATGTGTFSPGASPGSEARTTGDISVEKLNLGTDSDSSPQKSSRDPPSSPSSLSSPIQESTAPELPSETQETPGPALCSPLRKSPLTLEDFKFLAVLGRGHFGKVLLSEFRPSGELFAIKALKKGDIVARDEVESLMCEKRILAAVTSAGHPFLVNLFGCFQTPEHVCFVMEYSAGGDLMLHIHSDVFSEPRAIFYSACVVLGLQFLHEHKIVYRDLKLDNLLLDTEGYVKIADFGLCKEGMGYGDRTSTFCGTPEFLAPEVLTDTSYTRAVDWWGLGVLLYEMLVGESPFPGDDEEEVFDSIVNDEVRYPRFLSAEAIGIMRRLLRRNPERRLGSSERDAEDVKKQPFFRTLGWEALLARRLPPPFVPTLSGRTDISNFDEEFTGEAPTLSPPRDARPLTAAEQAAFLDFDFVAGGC
Chain of Angiopoietin-1 receptor (Homo sapiens), Q02763 [Q939H,Q940H,Y897S] (Q02763 whole entry Y897S/Q939H/Q940H): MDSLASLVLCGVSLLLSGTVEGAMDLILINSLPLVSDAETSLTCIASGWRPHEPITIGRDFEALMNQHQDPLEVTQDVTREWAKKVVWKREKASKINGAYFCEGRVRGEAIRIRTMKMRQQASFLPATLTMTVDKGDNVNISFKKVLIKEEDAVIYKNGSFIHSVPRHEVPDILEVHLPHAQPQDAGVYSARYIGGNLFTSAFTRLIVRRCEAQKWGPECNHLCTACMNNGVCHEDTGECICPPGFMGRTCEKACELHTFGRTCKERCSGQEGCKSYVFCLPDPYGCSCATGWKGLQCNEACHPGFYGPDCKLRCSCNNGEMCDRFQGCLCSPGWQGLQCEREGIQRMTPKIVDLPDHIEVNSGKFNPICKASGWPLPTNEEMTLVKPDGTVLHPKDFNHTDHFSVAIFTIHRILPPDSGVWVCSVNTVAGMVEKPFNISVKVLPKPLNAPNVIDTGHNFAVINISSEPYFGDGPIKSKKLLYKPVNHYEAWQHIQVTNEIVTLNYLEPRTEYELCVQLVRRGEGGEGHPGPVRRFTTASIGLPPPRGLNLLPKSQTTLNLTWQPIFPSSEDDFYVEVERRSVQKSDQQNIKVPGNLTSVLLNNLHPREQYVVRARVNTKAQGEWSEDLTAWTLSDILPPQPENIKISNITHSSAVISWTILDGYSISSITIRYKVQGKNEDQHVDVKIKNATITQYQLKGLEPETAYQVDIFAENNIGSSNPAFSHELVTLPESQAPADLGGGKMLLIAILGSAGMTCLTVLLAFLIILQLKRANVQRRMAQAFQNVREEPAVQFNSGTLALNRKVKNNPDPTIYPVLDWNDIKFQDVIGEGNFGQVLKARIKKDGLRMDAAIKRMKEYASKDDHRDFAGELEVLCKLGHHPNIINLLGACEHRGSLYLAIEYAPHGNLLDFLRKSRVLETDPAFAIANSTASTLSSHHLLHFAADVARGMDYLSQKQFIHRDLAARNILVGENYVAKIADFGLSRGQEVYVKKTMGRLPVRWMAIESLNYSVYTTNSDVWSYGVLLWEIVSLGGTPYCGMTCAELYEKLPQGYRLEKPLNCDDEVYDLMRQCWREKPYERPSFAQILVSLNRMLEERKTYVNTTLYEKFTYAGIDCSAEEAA
Chain of Serine/threonine-protein kinase PRP4 homolog (Homo sapiens) (Q13523 whole entry): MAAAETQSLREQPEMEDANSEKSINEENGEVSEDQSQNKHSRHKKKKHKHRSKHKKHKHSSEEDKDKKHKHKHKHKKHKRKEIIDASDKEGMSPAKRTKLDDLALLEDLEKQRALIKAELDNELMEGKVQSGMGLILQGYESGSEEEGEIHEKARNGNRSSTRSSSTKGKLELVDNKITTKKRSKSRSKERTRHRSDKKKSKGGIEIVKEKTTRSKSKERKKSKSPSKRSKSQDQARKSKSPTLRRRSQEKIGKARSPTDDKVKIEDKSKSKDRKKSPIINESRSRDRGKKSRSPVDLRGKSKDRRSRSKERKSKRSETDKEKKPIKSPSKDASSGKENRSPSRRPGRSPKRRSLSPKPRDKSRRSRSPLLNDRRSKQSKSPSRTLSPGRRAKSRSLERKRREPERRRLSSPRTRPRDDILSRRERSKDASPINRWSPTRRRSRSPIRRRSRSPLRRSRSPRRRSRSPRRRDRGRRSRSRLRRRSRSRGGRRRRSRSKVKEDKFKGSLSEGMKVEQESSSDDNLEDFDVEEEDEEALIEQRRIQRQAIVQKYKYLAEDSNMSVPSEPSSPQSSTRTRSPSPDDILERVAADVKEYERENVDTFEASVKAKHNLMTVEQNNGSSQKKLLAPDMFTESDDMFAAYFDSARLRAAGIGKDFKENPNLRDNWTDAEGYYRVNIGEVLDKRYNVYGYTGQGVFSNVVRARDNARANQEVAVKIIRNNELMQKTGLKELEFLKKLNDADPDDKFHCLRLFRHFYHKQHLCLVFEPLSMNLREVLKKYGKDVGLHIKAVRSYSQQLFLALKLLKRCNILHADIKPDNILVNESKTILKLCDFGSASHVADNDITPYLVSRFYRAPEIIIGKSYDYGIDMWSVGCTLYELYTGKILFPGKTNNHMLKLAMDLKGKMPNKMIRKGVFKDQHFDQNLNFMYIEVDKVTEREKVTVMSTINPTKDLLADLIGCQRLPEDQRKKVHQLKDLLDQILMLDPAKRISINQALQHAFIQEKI

SMILES: CN(C)C(=O)c1cc2cnc(Nc3ccc(NC(=O)CCCCCCCN=C=S)cc3)nc2n1C1CCCC1
- IC50 [1]: 1850 nM
- IC50 [2]: 1990 nM
- Activity [3]: 11.2%
- Activity [4]: 2.28%
- inhibition [5]: 48%
- inhibition [6]: 20%
- inhibition [7]: 74%
- inhibition [8]: 55%
- inhibition [9]: 20%
- inhibition [10]: -5%
- inhibition [11]: 28%
- inhibition [12]: -8%
- inhibition [13]: 23%
- inhibition [14]: 17%
- inhibition [15]: 3%
- inhibition [16]: 1%
- inhibition [17]: 71%
- inhibition [18]: 68%
- inhibition [19]: 20%
- inhibition [20]: 80%
